High-throughput results from PubChem BioAssay.
CHT PAM – CHT positive allosteric modulators, primary screen, cell-based, membrane potential dye, choline EC20. High affinity choline transporter 1 (Homo sapiens), Q9GZV3. CHT-expressing cells; stronger effect = higher value; LV-AA mutant CHT in HEK293 cells. B-score at 10 µM. 310,000 compounds, 0.49% hits. AID 488977, 2010;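 active = initial fluorescence not abnormally high and integrated response B-score, plate-corrected, over 3 SD above library mean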
CHT inh – inhibitors of human choline transporter CHT | High affinity choline transporter 1 (Homo sapiens), Q9GZV3 | CHT-expressing cells, membrane potential dye, choline response; stronger effect = lower value | B-score at 10 µM | 310,000 compounds, 0.86% hits | AID 488975, 2010;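 active = B-score over 3 SD under the library average, and starting fluorescence ratio not unusually high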;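 note: choline stimulus applied at its EC90 after an EC20 pre-addition; B-score computed on integrated fluorescence ratio after choline addition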
Cl transport mod – KCC2 cotransporter modulators, thallium flux, primary screen, cell-based, HEK293 KCC2, FluoZin-2 fluorescence, MLSMR; Solute carrier family 12 member 5 (Homo sapiens), Q9H2X9; KCC2 cells, thallium flux FluoZin-2 fluorescence; B-score of Tl+ flux slope (higher = more flux/activation; lower = inhibition) at 10 µM; 190,000 compounds, 2.2% hits; AID 1456, 2008;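 active = thallium flux slope and its plate-corrected score both differing from the plate sample mean at a set confidence after two filtering rounds, in either direction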;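 note: slope of fluorescence scaled to starting intensity during 10 to 20 s after thallium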
Target sequence (Q9H2X9 whole entry, looked up): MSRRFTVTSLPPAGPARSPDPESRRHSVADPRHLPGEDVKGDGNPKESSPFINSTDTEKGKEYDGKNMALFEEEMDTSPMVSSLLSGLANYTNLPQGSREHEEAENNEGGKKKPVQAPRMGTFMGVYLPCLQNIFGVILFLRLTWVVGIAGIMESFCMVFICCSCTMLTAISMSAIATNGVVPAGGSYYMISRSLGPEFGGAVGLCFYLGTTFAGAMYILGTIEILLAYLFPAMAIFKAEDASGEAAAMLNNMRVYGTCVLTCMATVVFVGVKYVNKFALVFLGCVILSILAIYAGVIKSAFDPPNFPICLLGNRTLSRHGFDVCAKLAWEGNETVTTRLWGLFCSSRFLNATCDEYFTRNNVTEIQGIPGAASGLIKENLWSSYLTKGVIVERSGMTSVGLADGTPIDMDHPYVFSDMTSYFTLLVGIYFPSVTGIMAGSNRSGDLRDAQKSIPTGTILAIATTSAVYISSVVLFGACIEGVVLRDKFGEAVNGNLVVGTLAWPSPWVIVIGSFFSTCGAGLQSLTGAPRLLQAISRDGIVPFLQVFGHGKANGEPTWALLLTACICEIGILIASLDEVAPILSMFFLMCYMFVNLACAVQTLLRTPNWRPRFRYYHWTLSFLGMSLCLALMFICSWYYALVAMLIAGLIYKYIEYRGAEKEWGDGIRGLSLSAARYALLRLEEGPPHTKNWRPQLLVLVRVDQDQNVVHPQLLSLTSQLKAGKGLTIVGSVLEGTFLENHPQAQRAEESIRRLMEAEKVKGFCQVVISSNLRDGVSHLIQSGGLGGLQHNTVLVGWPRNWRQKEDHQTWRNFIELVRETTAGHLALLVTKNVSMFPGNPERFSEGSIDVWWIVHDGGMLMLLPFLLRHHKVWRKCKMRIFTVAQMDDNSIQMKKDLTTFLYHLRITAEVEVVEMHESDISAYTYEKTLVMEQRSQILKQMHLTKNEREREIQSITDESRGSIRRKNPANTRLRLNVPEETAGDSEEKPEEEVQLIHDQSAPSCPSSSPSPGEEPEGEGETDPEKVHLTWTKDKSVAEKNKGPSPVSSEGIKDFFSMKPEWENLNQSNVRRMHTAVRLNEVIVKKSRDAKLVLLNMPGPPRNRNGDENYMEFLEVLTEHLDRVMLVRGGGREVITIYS
Rad51 HR inh – human RAD51 strand exchange inhibitors, primary screen, biochemical, fluorescence | hRad51 DNA strand exchange, fluorescence dequenching | DNA repair protein RAD51 homolog 1 (Homo sapiens), Q06609 | 200,000 compounds, 0.085% hits | AID 1385, 2008 | inhibition, % at 10 µM;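 active = inhibition above 40% at the single screening dose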;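 note: 0% = DMSO control wells and 100% = blanks with heterologous ssDNA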
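Assay system: Human Rad51 nucleoprotein filaments preassembled on unlabelled ssDNA | Reagent: Donor/quencher-labelled 47-bp dsDNA substrate | Doses: One concentration, 10 µM final | Times: 37 °C 15-min filament assembly, 30-min compound preincubation, 15-min exchange | Technique: Fluorescein emission 520 nm, excitation 485 nm | Benchmarks: Plate control and blank wells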
CHT activ conf – CHT activators, confirmation, cell-based, membrane potential dye, duplicate | CHT-expressing cells, membrane potential dye fluorescence (FDSS); % of choline EC20–EC90 response window; HEK293 expressing CHT LV-AA mutant; choline added at its EC20 | activation, % at 10 µM | 2,500 compounds, 91% hits | shares compounds with CHT PAM;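 active = primary screen active, with duplicate mean activation above negative control mean plus 3 SD, cut at about 11% in these data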
HEK293 MP dye – membrane potential response in parental HEK293 cells, counter-screen for CHT activator project, cell-based, membrane potential dye; AID 623908, 2012; 2,500 compounds, 62% hits; shares compounds with CHT PAM; ratio readout change at 10 µM, hits read low; membrane potential dye fluorescence (FDSS); measured after EC20 choline addition;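 active = duplicate-averaged ratio beyond 3 SD from buffer wells, up or down, though filed actives are nearly all decreases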
Starred values were filed as active, the others as inactive; i = inactive; nt = no result shown. An excerpt weighted towards active compounds, which were near 2.6% of everything screened.

SMILES	CHT PAM	CHT inh	Cl transport mod	Rad51 HR inh	CHT activ conf	HEK293 MP dye
CC(C)COP(=O)(OCC(C)C)C(Nc1ccccc1)c1ccc(F)cc1 (stereo unspecified)	i	i	-0.62	14	15*	i
O=C(c1ccc(Cl)cc1)c1cc([N+](=O)[O-])ccc1N1CCOCC1	i	i	nt	3	50*	i
CN1CCN(c2ccc(Cl)cc2NC(=O)c2ccc(S(=O)(=O)N3CCCCCC3)cc2)CC1	i	i	0.26	-1	nt	nt
Fc1ccc(-c2nc3ccncc3[nH]2)cc1	7.9*	i	0.21	-2	59*	-65*
COC(=O)c1sc(NC(=O)C(C)c2ccccc2)nc1C (stereo unspecified)	6.7*	i	1.9	10	30*	i
Cc1cc(C[n+]2cc(Cl)ccc2N)c2ncccc2c1	16*	i	-1.5	0	46*	-39*
COc1cccc(/C=C2\SC(=S)N(C(C(=O)O)c3ccccc3)C2=O)c1OC (stereo unspecified)	i	i	-3.1	9	nt	nt
Cn1c(C(=O)NCCN2CCCCCC2)cc2c(=O)n(C)c3ccccc3c21	i	i	-1.2	5	25*	-27*
CCOC(=O)c1c(C)n(C)c2ccc(OC)c(NC(=O)CCN3CCC(Cc4ccccc4)CC3)c12	i	i	-0.47	-21	7	i
Fc1ccc(C(c2nnnn2C2CCCC2)N(Cc2ccco2)CC2CCCO2)cc1 (stereo unspecified)	8.6*	i	0.055	-1	46*	i
C=CCNc1nc2ccccc2nc1NS(=O)(=O)c1ccc(F)cc1	i	i	nt	nt	nt	nt
CCOC(=O)c1c(NC(=S)Nc2ccc(OC)cc2)sc2c1CCC2	i	i	-1.3	-5	nt	nt
COc1cc(C)c(NC(=O)COc2ccc3c(c2)OCO3)cc1C	i	i	nt	nt	nt	nt
O=C(O)c1ccc2c(c1)OCCO2	i	i	-0.61	-2	nt	nt
O=C(Nc1ccccc1N1CCOCC1)c1ccccc1NS(=O)(=O)c1ccc(F)c(F)c1	i	i	-1.4	-2	nt	nt
CC1CCCN(c2c3c(nc4ccccc24)CCCC3)C1 (stereo unspecified)	i	i	nt	nt	20*	i
COc1ccccc1/C=C/CN1CCC(Oc2cc(C(=O)NC3CC3)ccc2OC)CC1	i	i	nt	nt	nt	nt
CCOc1ccc(C(C(=O)NC2CCCC2)N(Cc2ccccc2)C(=O)c2nsc(Cl)c2Cl)cc1 (stereo unspecified)	i	i	nt	1	1	i
COc1ccc(C(=O)Nc2nnc(CCS(=O)(=O)c3ccc(C)cc3)s2)cc1	i	i	0.022	-4	nt	nt
CN1CCN(c2ccc([N+](=O)[O-])cc2NC(=O)c2ccccc2)CC1	8.5*	i	nt	6	62*	-88*
CCN1CCN(c2nc3ccccn3c(=O)c2C=O)CC1	i	i	nt	nt	57*	-51*
COc1ccc(N2CCN(c3oc(COc4ccc(Cl)cc4Cl)nc3C#N)CC2)cc1	9.5*	i	nt	3	27*	i
C#CCOCCOCCOCCNc1nc(N2CCOCC2)nc(N2CCN(C(=O)CCCCCCCCCCNC(=O)[C@@H]([C@H](C)CC)n3cc(CCCCCN)nn3)CC2)n1	8.4*	i	nt	nt	6	-32*
COc1cc(OC)cc(C(=O)NC2CCCN(Cc3ccc(Cl)cc3)C2)c1 (stereo unspecified)	i	i	nt	nt	nt	nt
Nc1ccc(C(=O)OCc2ccncc2)cc1[N+](=O)[O-]	i	i	-1.1	8	35*	-31*
SMILES	CHT PAM	CHT inh	Cl transport mod	Rad51 HR inh	CHT activ conf	HEK293 MP dye
O=C(c1ccccc1)c1cc([N+](=O)[O-])ccc1N1CCOCC1	i	i	1.2	-2	57*	i
COc1ccc2nc(C)cc(SCC(=O)N3CCCCC3)c2c1	i	i	nt	22	32*	-45*
CN1CCN(c2ccccc2NC(=O)c2cccc([N+](=O)[O-])c2)CC1	i	i	0.0024	nt	52*	-44*
CCOCC(=O)N1CCN(c2ccc([N+](=O)[O-])cc2)CC1	i	i	-0.13	-4	nt	nt
Cc1ccc(S(=O)(=O)Nc2ccc(C(=O)N3CCCC3)cc2)cc1	i	i	nt	nt	nt	nt
Cc1ccc(C2(C)NC(=O)N(CCOc3ccccc3)C2=O)cc1 (stereo unspecified)	i	i	-1.7	0	nt	nt
O=C(CCn1c(=S)oc2ccccc21)Nc1ccccc1Br	i	i	nt	nt	nt	nt
COc1ccc(NC(=O)CSCC(=O)NC2(C)CCS(=O)(=O)C2)cc1 (stereo unspecified)	i	i	nt	nt	nt	nt
Fc1ccc(CNC(=S)Nc2ccc(Cl)cc2Cl)cc1	i	i	1.9	-3	nt	nt
O=C1C2CC=C(Cl)CC2C(=O)N1CCC[n+]1cccc2ccccc21 (stereo unspecified)	i	i	0.88	3	50*	-25*
CCOC(=O)c1c[nH]c2nc(C)ccc2c1=O	10*	i	1.7	nt	63*	-63*
Cc1csc2nc(CN3CCN(CC(=O)N(C)C)CC3)cc(=O)n12	i	i	nt	nt	nt	nt
COc1cccc(C(=O)N2CCn3c2nc2ccccc23)c1	i	i	0.29	11	nt	nt
c1ccc(CCn2nnnc2CN2CCCc3ccccc32)cc1	7.3*	i	0.31	10	8	i
CCOc1cc(CNc2ccc(CNc3ncn[nH]3)cc2)ccc1OCc1ccccc1	i	i	0.034	-9	nt	nt
CNC(=S)N/N=C(\C)c1ccccc1	i	i	1.2	16	nt	nt
COc1ccc(O)c(/C=N/NS(=O)(=O)c2ccc(C)cc2)c1	i	i	nt	nt	nt	nt
CCOCCCn1c(=NC(C)=O)c(C#N)cc2c(=O)n3cccc(C)c3nc21	i	i	-0.63	-13	43*	-62*
COc1ccc(C(N)c2nccc3cc(OC)c(OC)cc23)cc1OC (stereo unspecified)	7.3*	i	nt	nt	53*	-41*
Cn1cc(CNCCN2CCCCC2=O)c(-c2cccc(Cl)c2)n1	i	i	0.26	13	nt	nt
O=S(=O)(NCc1cn2ccccc2n1)c1cccs1	i	i	-0.98	-1	nt	nt
CC(=O)N1CCc2cc(S(=O)(=O)N3CCc4ccccc43)ccc21	i	i	nt	nt	nt	nt
CCCC(CCC)C(=O)Nc1ccc2c(c1)N(C(=O)CN1CCN(C)CC1)c1ccccc1CC2	6.7*	i	-0.41	-2	29*	i
COC(=O)c1c(NC(=O)Cc2cccs2)sc2c1CCC(C)C2 (stereo unspecified)	i	i	nt	8	nt	nt
CC(C)N(C(=O)COC(=O)[C@@H]1CC(O)CN1S(=O)(=O)c1ccc(C(C)(C)C)cc1)C(C)C (stereo partly specified)	7.1*	i	-0.032	-17	9	i
CCn1cc(C2=NCCO2)c2ccccc21	9.4*	i	-0.0027	-7	43*	-44*
